Measured values as given in ChEMBL document CHEMBL1149648, “Norcantharimides, synthesis and anticancer activity: Synthesis of new norcantharidin analogues and their anticancer evaluation” (2007).

How the values were obtained:
Type in all cases: functional
HT-29 = test: Cytotoxicity against human HT29 cells at 100 uM after 72 hrs by MTT assay; details: HT-29, 72 h
In short: (§1)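 Log-phase cells in DMEM with 10% FBS (37 °C, 5% CO2) were plated in duplicate at 2500–4000 cells/well. Agent was added 24 h later at a fixed final concentration of 100 µM and left for 72 h continuous exposure. Read-out was MTT absorbance at 540 nm, expressed as percent growth inhibition, where 100% means total growth inhibition.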

SW480 = test: Cytotoxicity against human SW480 cells at 100 uM after 72 hrs by MTT assay; details: SW480, 72 h; in short: as §1
MCF7 = test: Cytotoxicity against human MCF7 cells at 100 uM after 72 hrs by MTT assay; details: MCF7, 72 h; in short: as §1
A2780 = test: Cytotoxicity against human A2780 cells at 100 uM after 72 hrs by MTT assay; details: A2780, 72 h; in short: as §1
NCI-H460 = test: Cytotoxicity against human H460 cells at 100 uM after 72 hrs by MTT assay; details: NCI-H460, 72 h; in short: as §1
A-431 = test: Cytotoxicity against human A431 cells at 100 uM after 72 hrs by MTT assay; details: A-431, 72 h; in short: as §1
DU-145 = test: Cytotoxicity against human DU145 cells at 100 uM after 72 hrs by MTT assay; details: DU-145, 72 h; in short: as §1
[1] = Cytotoxicity against human BE2C cells at 100 uM after 72 hrs by MTT assay; details: BE(2)-C; in short: as §1
[2] = Cytotoxicity against human SJG2 cells at 100 uM after 72 hrs by MTT assay; details: SJ-G2, 72 h; in short: as §1

SMILES | inhibition at 100 µM (HT-29) | inhibition at 100 µM (SW480) | inhibition at 100 µM (MCF7) | inhibition at 100 µM (A2780) | inhibition at 100 µM (NCI-H460) | inhibition at 100 µM (A-431) | inhibition at 100 µM (DU-145) | inhibition at 100 µM [1] | inhibition at 100 µM [2] | GI50 (HT-29) | GI50 (SW480) | GI50 (MCF7) | GI50 (A2780) | GI50 (NCI-H460) | GI50 (A-431) | GI50 (DU-145) | GI50 [1] | GI50 [2]
O=C1[C@@H]2[C@H](C(=O)N1CCCCCCO)[C@@H]1CC[C@H]2O1 | 21% | 16% | 51% | 18% | 14% | 6% | < 10% | 22% | 12% | – | – | – | – | – | – | – | – | –
CC(CO)N1C(=O)[C@@H]2[C@H](C1=O)[C@@H]1CC[C@H]2O1 (stereo partly specified) | < 10% | < 10% | < 10% | < 10% | < 10% | < 10% | < 10% | < 10% | < 10% | – | – | – | – | – | – | – | – | –
CCC(CO)N1C(=O)[C@@H]2[C@H](C1=O)[C@@H]1CC[C@H]2O1 (stereo partly specified) | < 10% | < 10% | < 10% | < 10% | < 10% | < 10% | < 10% | < 10% | < 10% | – | – | – | – | – | – | – | – | –
O=C1[C@@H]2[C@H](C(=O)N1CCN1CCOCC1)[C@@H]1CC[C@H]2O1 | < 10% | < 10% | < 10% | < 10% | < 10% | < 10% | < 10% | < 10% | < 10% | – | – | – | – | – | – | – | – | –
O=C1[C@@H]2[C@H](C(=O)N1CCCN1CCOCC1)[C@@H]1CC[C@H]2O1 | < 10% | < 10% | < 10% | < 10% | < 10% | < 10% | < 10% | < 10% | < 10% | – | – | – | – | – | – | – | – | –
O=C1[C@@H]2[C@H](C(=O)N1c1ccc([N+](=O)[O-])cc1)[C@@H]1CC[C@H]2O1 | 60% | 44% | > 100% | 53% | 37% | 13% | 13% | 45% | 23% | – | – | – | – | – | – | – | – | –
O=C(O)c1ccc(N2C(=O)[C@@H]3[C@H](C2=O)[C@@H]2CC[C@H]3O2)cc1 | < 10% | < 10% | < 10% | < 10% | < 10% | < 10% | < 10% | < 10% | < 10% | – | – | – | – | – | – | – | – | –
O=C1[C@@H]2[C@H](C(=O)N1CCCN1C(=O)[C@@H]3[C@H](C1=O)[C@@H]1CC[C@H]3O1)[C@@H]1CC[C@H]2O1 | 10% | 16% | 52% | 31% | 18% | 10% | 13% | 10% | 10% | – | – | – | – | – | – | – | – | –
CCCCCCCCCCCCCCN1C(=O)[C@@H]2[C@H](C1=O)[C@@H]1CC[C@H]2O1 | – | – | – | – | – | – | – | – | – | 19 µM | 52 µM | 43 µM | 35 µM | 66 µM | 47 µM | 73 µM | 50 µM | 49 µM
O=C1[C@@H]2[C@H](C(=O)N1CCO)[C@@H]1CC[C@H]2O1 | 31% | 18% | 45% | 15% | 16% | < 10% | < 10% | < 10% | < 10% | – | – | – | – | – | – | – | – | –
COc1ccc(CN2C(=O)[C@@H]3[C@H](C2=O)[C@@H]2CC[C@H]3O2)cc1 | 45% | 24% | 64% | 20% | 23% | 14% | < 10% | 29% | 11% | – | – | – | – | – | – | – | – | –
O=C1[C@@H]2[C@H](C(=O)N1CCCCCCCCCCCCN1C(=O)[C@@H]3[C@H](C1=O)[C@@H]1CC[C@H]3O1)[C@@H]1CC[C@H]2O1 | – | – | – | – | – | – | – | – | – | 8.3 µM | 24 µM | 18 µM | 19 µM | 31 µM | 18 µM | 60 µM | 17 µM | 43 µM
O=C1[C@@H]2[C@H](C(=O)N1N1CCOCC1)[C@@H]1CC[C@H]2O1 | 29% | 29% | 12% | 7% | 18% | 30% | 3% | 39% | 3% | – | – | – | – | – | – | – | – | –
CC(C)(CO)N1C(=O)[C@@H]2[C@H](C1=O)[C@@H]1CC[C@H]2O1 | < 10% | < 10% | < 10% | < 10% | < 10% | < 10% | < 10% | < 10% | < 10% | – | – | – | – | – | – | – | – | –
CCN1C(=O)[C@@H]2[C@H](C1=O)[C@@H]1CC[C@H]2O1 | < 10% | < 10% | < 10% | < 10% | < 10% | < 10% | < 10% | < 10% | < 10% | – | – | – | – | – | – | – | – | –
O=C1[C@@H]2[C@H](C(=O)N1c1ccc(O)cc1)[C@@H]1CC[C@H]2O1 | 47% | 21% | 22% | 15% | 12% | 27% | < 10% | 14% | 44% | – | – | – | – | – | – | – | – | –
O=C(O)CCCN1C(=O)[C@@H]2[C@H](C1=O)[C@@H]1CC[C@H]2O1 | < 10% | < 10% | < 10% | < 10% | < 10% | < 10% | < 10% | < 10% | < 10% | – | – | – | – | – | – | – | – | –
O=C(O)CCCCCN1C(=O)[C@@H]2[C@H](C1=O)[C@@H]1CC[C@H]2O1 | 14% | 11% | 47% | 52% | 12% | 11% | 12% | 22% | < 10% | – | – | – | – | – | – | – | – | –
O=C1[C@@H]2[C@H](C(=O)N1c1ccccc1)[C@@H]1CC[C@H]2O1 | 63% | 78% | > 100% | 90% | 50% | 25% | 24% | 54% | 42% | – | – | – | – | – | – | – | – | –
